Measurements as given in ChEMBL document CHEMBL4689842, “EUbOPEN Chemogenomics Library wave 1” (2021).
Where “and” joins values, the source holds several entries; their conditions need not be identical. Equal entries are not always repeated.

Test system: Fibroblast
Assay: Multiplex assay against human fibroblast
Assay type: toxicity, cell-based
Summary of the method: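 Per cents of healthy-nucleus cells form the tubulin, mitochondrial-mass and membrane-permeability phenotype values. Live cells were stained at seeding with Hoechst33342, BioTracker Green Microtubule Cytoskeleton Dye, MitoTracker Red and Annexin V Alexa Fluor 680. After compound addition they were imaged on a CQ1 microscope at 37°C and 5% CO2, and CellPathfinder machine-learning gating split them into Hoechst high-intensity objects or normal cells, normal cells into healthy, pyknosed or fragmented nuclei, and pyknosed cells into mitotic or apoptotic.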

[1] = 12 h, 1 µM, compound concentration 1 uM, replicate 1
[2] = 12 h, 1 µM, compound concentration 1 uM, replicate 2
[3] = 12 h, 10 µM, compound concentration 10 uM, replicate 1
[4] = 12 h, 10 µM, compound concentration 10 uM, replicate 2
[5] = 24 h, 1 µM, compound concentration 1 uM, replicate 1
[6] = 24 h, 1 µM, compound concentration 1 uM, replicate 2
[7] = 24 h, 10 µM, compound concentration 10 uM, replicate 1
[8] = 24 h, 10 µM, compound concentration 10 uM, replicate 2
[9] = 48 h, 1 µM, compound concentration 1 uM, replicate 1
[10] = 48 h, 1 µM, compound concentration 1 uM, replicate 2
[11] = 48 h, 10 µM, compound concentration 10 uM, replicate 1
[12] = 48 h, 10 µM, compound concentration 10 uM, replicate 2

## CN1CCN(CCOc2cc(OC3CCOCC3)c3c(Nc4c(Cl)ccc5c4OCO5)ncnc3c2)CC1 [SARACATINIB]
[1]
  Population Apoptotic (%): 59%
  Population Fragmented Nuclei (%): 22%
  Population Healthy Nuclei (%): 49%
  Population Hoechst High Intensity Objects (%): 10%
  Population Membrane Permeable-Phenotype (%): 24%
  Population Mitochondria Different-Phenotype (%): 9%
  Population Mitotic Cells (%): 40%
  Population Normal (%): 89%
  Population Pyknosed Nuclei (%): 27%
  Population Tubulin-Different-Phenotype (%): 43%
[2]
  Population Apoptotic (%): 70%
  Population Fragmented Nuclei (%): 9%
  Population Healthy Nuclei (%): 72%
  Population Membrane Permeable-Phenotype (%): 0%
  Population Mitochondria Different-Phenotype (%): 23%
  Population Mitotic Cells (%): 30%
  Population Normal (%): 90%
  Population Pyknosed Nuclei (%): 18%
  Population Tubulin-Different-Phenotype (%): 10%
[3]
  Population Apoptotic (%): 60%
  Population Fragmented Nuclei (%): 20%
  Population Healthy Nuclei (%): 57%
  Population Hoechst High Intensity Objects (%): 13%
  Population Membrane Permeable-Phenotype (%): 16%
  Population Mitochondria Different-Phenotype (%): 21%
  Population Mitotic Cells (%): 39%
  Population Normal (%): 86%
  Population Pyknosed Nuclei (%): 21%
  Population Tubulin-Different-Phenotype (%): 91%
[4]
  Population Apoptotic (%): 75%
  Population Fragmented Nuclei (%): 9%
  Population Healthy Nuclei (%): 71%
  Population Hoechst High Intensity Objects (%): 7%
  Population Membrane Permeable-Phenotype (%): 21%
  Population Mitochondria Different-Phenotype (%): 100%
  Population Mitotic Cells (%): 25%
  Population Normal (%): 92%
  Population Pyknosed Nuclei (%): 18%
  Population Tubulin-Different-Phenotype (%): 100%
[5]
  Population Apoptotic (%): 47%
  Population Fragmented Nuclei (%): 22%
  Population Healthy Nuclei (%): 61%
  Population Hoechst High Intensity Objects (%): 12%
  Population Membrane Permeable-Phenotype (%): 17%
  Population Mitochondria Different-Phenotype (%): 6%
  Population Mitotic Cells (%): 52%
  Population Normal (%): 87%
  Population Pyknosed Nuclei (%): 16%
  Population Tubulin-Different-Phenotype (%): 35%
[6]
  Population Apoptotic (%): 50%
  Population Fragmented Nuclei (%): 14%
  Population Healthy Nuclei (%): 67%
  Population Hoechst High Intensity Objects (%): 8%
  Population Membrane Permeable-Phenotype (%): 6%
  Population Mitochondria Different-Phenotype (%): 13%
  Population Mitotic Cells (%): 50%
  Population Normal (%): 91%
  Population Pyknosed Nuclei (%): 18%
  Population Tubulin-Different-Phenotype (%): 4%
[7]
  Population Apoptotic (%): 50%
  Population Fragmented Nuclei (%): 32%
  Population Healthy Nuclei (%): 57%
  Population Hoechst High Intensity Objects (%): 26%
  Population Membrane Permeable-Phenotype (%): 11%
  Population Mitochondria Different-Phenotype (%): 22%
  Population Mitotic Cells (%): 50%
  Population Normal (%): 73%
  Population Pyknosed Nuclei (%): 10%
  Population Tubulin-Different-Phenotype (%): 89%
[8]
  Population Apoptotic (%): 85%
  Population Fragmented Nuclei (%): 11%
  Population Healthy Nuclei (%): 54%
  Population Hoechst High Intensity Objects (%): 8%
  Population Membrane Permeable-Phenotype (%): 21%
  Population Mitochondria Different-Phenotype (%): 96%
  Population Mitotic Cells (%): 14%
  Population Normal (%): 91%
  Population Pyknosed Nuclei (%): 34%
  Population Tubulin-Different-Phenotype (%): 93%
[9]
  Population Apoptotic (%): 55%
  Population Fragmented Nuclei (%): 40%
  Population Healthy Nuclei (%): 52%
  Population Hoechst High Intensity Objects (%): 10%
  Population Membrane Permeable-Phenotype (%): 11%
  Population Mitochondria Different-Phenotype (%): 2%
  Population Mitotic Cells (%): 44%
  Population Normal (%): 89%
  Population Pyknosed Nuclei (%): 6%
  Population Tubulin-Different-Phenotype (%): 31%
[10]
  Population Apoptotic (%): 66%
  Population Fragmented Nuclei (%): 31%
  Population Healthy Nuclei (%): 66%
  Population Hoechst High Intensity Objects (%): 41%
  Population Membrane Permeable-Phenotype (%): 15%
  Population Mitochondria Different-Phenotype (%): 1%
  Population Mitotic Cells (%): 33%
  Population Normal (%): 58%
  Population Pyknosed Nuclei (%): 2%
  Population Tubulin-Different-Phenotype (%): 51%
[11]
  Population Apoptotic (%): 71%
  Population Fragmented Nuclei (%): 31%
  Population Healthy Nuclei (%): 62%
  Population Hoechst High Intensity Objects (%): 35%
  Population Membrane Permeable-Phenotype (%): 8%
  Population Mitochondria Different-Phenotype (%): 13%
  Population Mitotic Cells (%): 28%
  Population Normal (%): 64%
  Population Pyknosed Nuclei (%): 6%
  Population Tubulin-Different-Phenotype (%): 89%
[12]
  Population Apoptotic (%): 0%
  Population Fragmented Nuclei (%): 44%
  Population Healthy Nuclei (%): 55%
  Population Hoechst High Intensity Objects (%): 27%
  Population Membrane Permeable-Phenotype (%): 12%
  Population Mitochondria Different-Phenotype (%): 23%
  Population Mitotic Cells (%): 0%
  Population Normal (%): 72%
  Population Pyknosed Nuclei (%): 0%
  Population Tubulin-Different-Phenotype (%): 93%

## CNCc1ccc(-c2cc(-c3nc(-c4ccc(S(=O)(=O)C(C)C)cc4)cnc3N)on2)cc1 [BERZOSERTIB]
[1]
  Population Apoptotic (%): 45% and 78%
  Population Fragmented Nuclei (%): 22% and 31%
  Population Hoechst High Intensity Objects (%): 63% and 99%
  Population Membrane Permeable-Phenotype (%): 1%
  Population Mitochondria Different-Phenotype (%): 0%
  Population Mitotic Cells (%): 54% and 21%
  Population Pyknosed Nuclei (%): 54% and 63%
[2]
  Population Apoptotic (%): 47% and 100%
  Population Fragmented Nuclei (%): 47% and 96%
  Population Hoechst High Intensity Objects (%): 68% and 95%
  Population Membrane Permeable-Phenotype (%): 14% and 0%
  Population Mitochondria Different-Phenotype (%): 4%
  Population Tubulin-Different-Phenotype (%): 0%
[3]
  Population Apoptotic (%): 51% and 76%
  Population Fragmented Nuclei (%): 24% and 41%
  Population Healthy Nuclei (%): 21%
  Population Hoechst High Intensity Objects (%): 64% and 99%
  Population Membrane Permeable-Phenotype (%): 5%
  Population Mitochondria Different-Phenotype (%): 1%
  Population Mitotic Cells (%): 48% and 23%
  Population Pyknosed Nuclei (%): 54%
  Population Tubulin-Different-Phenotype (%): 8%
  Total Cell Count: 976 and 2548
[4]
  Population Apoptotic (%): 48% and 100%
  Population Fragmented Nuclei (%): 54% and 93%
  Population Hoechst High Intensity Objects (%): 69% and 96%
  Population Membrane Permeable-Phenotype (%): 12% and 0%
  Population Mitochondria Different-Phenotype (%): 6% and 0%
  Population Tubulin-Different-Phenotype (%): 3% and 0%
[5]
  Population Fragmented Nuclei (%): 66% and 26%
  Population Hoechst High Intensity Objects (%): 99% and 67%
  Population Membrane Permeable-Phenotype (%): 0% and 1%
  Population Mitochondria Different-Phenotype (%): 0%
  Population Mitotic Cells (%): 100% and 57%
  Population Pyknosed Nuclei (%): 33% and 40%
  Population Tubulin-Different-Phenotype (%): 0%
[6]
  Population Apoptotic (%): 37% and 100%
  Population Fragmented Nuclei (%): 53% and 94%
  Population Hoechst High Intensity Objects (%): 69% and 96%
  Population Membrane Permeable-Phenotype (%): 25%
  Population Mitochondria Different-Phenotype (%): 12%
[7]
  Population Fragmented Nuclei (%): 0% and 19%
  Population Hoechst High Intensity Objects (%): 100% and 68%
  Population Membrane Permeable-Phenotype (%): 0% and 8%
  Population Mitochondria Different-Phenotype (%): 0%
  Population Tubulin-Different-Phenotype (%): 0%
[8]
  Population Apoptotic (%): 54%
  Population Fragmented Nuclei (%): 93% and 42%
  Population Hoechst High Intensity Objects (%): 97% and 74%
  Population Mitochondria Different-Phenotype (%): 7%
  Population Mitotic Cells (%): 45%
  Population Pyknosed Nuclei (%): 33%
  Population Tubulin-Different-Phenotype (%): 11%

## Cc1sc2c(c1C)C(c1ccc(Cl)cc1)=N[C@@H](CC(=O)OC(C)(C)C)c1nnc(C)n1-2
[3]
  Population Apoptotic (%): 71% and 88%
  Population Fragmented Nuclei (%): 38% and 43%
  Population Healthy Nuclei (%): 48% and 40%
  Population Hoechst High Intensity Objects (%): 13% and 14%
  Population Membrane Permeable-Phenotype (%): 7% and 4%
  Population Mitochondria Different-Phenotype (%): 0%
  Population Mitotic Cells (%): 28% and 12%
  Population Normal (%): 86% and 85%
  Population Pyknosed Nuclei (%): 13% and 16%
  Population Tubulin-Different-Phenotype (%): 4% and 0%
  Total Cell Count: 368 and 183
[4]
  Population Apoptotic (%): 66%
  Population Fragmented Nuclei (%): 55% and 63%
  Population Healthy Nuclei (%): 39% and 31%
  Population Hoechst High Intensity Objects (%): 24% and 25%
  Population Membrane Permeable-Phenotype (%): 10% and 0%
  Population Mitotic Cells (%): 33%
  Population Normal (%): 75%
  Population Pyknosed Nuclei (%): 6% and 4%
  Total Cell Count: 132 and 92
[7]
  Population Apoptotic (%): 73%
  Population Fragmented Nuclei (%): 36% and 29%
  Population Healthy Nuclei (%): 47% and 59%
  Population Hoechst High Intensity Objects (%): 12% and 16%
  Population Membrane Permeable-Phenotype (%): 7%
  Population Mitochondria Different-Phenotype (%): 6%
  Population Mitotic Cells (%): 26%
  Population Normal (%): 87% and 83%
  Population Pyknosed Nuclei (%): 16% and 11%
  Population Tubulin-Different-Phenotype (%): 2% and 1%
  Total Cell Count: 183 and 320
[8]
  Population Apoptotic (%): 71% and 66%
  Population Fragmented Nuclei (%): 56% and 42%
  Population Healthy Nuclei (%): 31% and 49%
  Population Hoechst High Intensity Objects (%): 28% and 21%
  Population Mitochondria Different-Phenotype (%): 11% and 14%
  Population Mitotic Cells (%): 28% and 33%
  Population Normal (%): 71% and 78%
  Population Pyknosed Nuclei (%): 12% and 8%
  Population Tubulin-Different-Phenotype (%): 11%
  Total Cell Count: 81 and 91
